Measured values: ChEMBL document CHEMBL3046238, “Synthesis and biological activity evaluation of 1,2,3-thiadiazole derivatives as potential elicitors with highly systemic acquired resistance” (2009)
The source made the active and inactive calls. The rule behind the calls is not given here.

Tests used:
Format in all cases: functional
[1] = system: Cytospora mali; experiment: Antifungal activity against Valsa mali assessed as growth inhibition at 50 ug/mL measured after 2 days post dose; settings: for inhibition of growth at 50 µg/mL: 48 h, read-out: GI
[2] = system: Alternaria mali; experiment: Antifungal activity against Alternaria mali assessed as growth inhibition at 50 ug/mL measured after 2 days post dose; settings: 48 h, read-out: GI
[3] = system: Sclerotinia sclerotiorum; experiment: Antifungal activity against Sclerotinia sclerotiorum assessed as growth inhibition at 50 ug/mL measured after 2 days post dose; settings: for inhibition of growth at 50 µg/mL: 48 h, read-out: GI
[4] = system: Botrytis cinerea; experiment: Antifungal activity against Botryotinia fuckeliana assessed as growth inhibition at 50 ug/mL measured after 2 days post dose; settings: for inhibition of growth at 50 µg/mL: 48 h, read-out: GI
[5] = system: Puccinia triticina; experiment: Antifungal activity against Puccinia triticina inoculated on 500 ug/mL compound pre-treated wheat plants with 3 to 5 leaves assessed as growth inhibition
Outline: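 Healthy wheat plants at the 3-5 leaf stage were sprayed with compound (500 μg/mL) and then inoculated with spores. Inhibition percentage was calculated against the corresponding spore stack.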

[6] = system: Ceratobasidium cereale; experiment: Antifungal activity against Ceratobasidium cereale assessed as growth inhibition at 50 ug/mL measured after 2 days post dose
[7] = system: Botryosphaeria berengeriana; experiment: Antifungal activity against Botryosphaeria berengeriana assessed as growth inhibition at 50 ug/mL measured after 2 days post dose
[8] = system: Phytophthora infestans; experiment: Antifungal activity against Phytophthora infestans assessed as growth inhibition at 50 ug/mL measured after 2 days post dose
Outline: (§1)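 Compound stock at 500 μg/mL in DMF, diluted with sterile water in the dish and mixed into potato dextrose agar before setting. A 4 mm diameter fungal plug is placed on the plate and cultured at 24-26 °C. Colony diameter is measured after 2 days.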

[9] = system: Rhizoctonia solani; experiment: Antifungal activity against Rhizoctonia solani assessed as growth inhibition at 50 ug/mL measured after 2 days post dose
[10] = system: Alternaria solani; experiment: Antifungal activity against Alternaria solani assessed as growth inhibition at 50 ug/mL measured after 2 days post dose; settings: 48 h, read-out: GI
[11] = system: Fusarium oxysporum f. sp. vasinfectum; experiment: Antifungal activity against Fusarium oxysporum f. sp. vasinfectum assessed as growth inhibition at 50 ug/mL measured after 2 days post dose; settings: for inhibition of growth at 50 µg/mL: 48 h, read-out: GI
[12] = system: Colletotrichum gloeosporioides; experiment: Antifungal activity against Glomerella cingulata assessed as growth inhibition at 50 ug/mL measured after 2 days post dose; settings: for inhibition of growth at 50 µg/mL: 48 h, read-out: GI
[13] = system: Ustilaginoidea virens; experiment: Antifungal activity against Villosiclava virens assessed as growth inhibition at 50 ug/mL measured after 2 days post dose; settings: for inhibition of growth at 50 µg/mL: 48 h, read-out: GI
[14] = system: Fusarium graminearum; experiment: Antifungal activity against Fusarium graminearum assessed as growth inhibition at 50 ug/mL measured after 2 days post dose; settings: 48 h, read-out: GI; outline: as §1
[15] = system: Mycosphaerella arachidis; experiment: Antifungal activity against Mycosphaerella arachidis assessed as growth inhibition at 50 ug/mL measured after 2 days post dose; settings: 48 h, read-out: GI
[16] = system: Fusarium oxysporum; experiment: Antifungal activity against Fusarium oxysporum assessed as growth inhibition at 50 ug/mL measured after 2 days post dose; settings: 48 h, read-out: GI
[17] = system: Fusarium fujikuroi; experiment: Antifungal activity against Fusarium fujikuroi assessed as growth inhibition at 50 ug/mL measured after 2 days post dose; settings: 48 h, read-out: GI
[18] = system: Tobacco mosaic virus; experiment: (§2) Induction of systemic acquired resistance against Tobacco mosaic virus (TMV) in tobacco plants exposed to 50 ug/mL compound through leaf spray followed by 7 days culture under green house conditions assessed as inhibition of viral growth in leaves infected with Tobacco mosaic virus (TMV) measured 72 hr post viral infection by half-leaf juice rubbing method; parameters: scale not given: the % may be the effect or the level left
Outline: (§3)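 Tobacco plants received compound by leaf spray or by soil irrigation, with double-distilled water as CK. Newly grown leaves were then rub-inoculated with TMV (5.88×10-2 μg/mL), and plants were kept at 25 °C for 72 h. Lesions on inoculated leaves were counted. Inhibition = (CK−A)/CK×100 from mean lesion numbers versus control.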

[19] = system: Tobacco mosaic virus; experiment: as §2, with “500” for “50”; parameters: scale not given: the % may be the effect or the level left; outline: as §3
[20] = system: Alternaria kikuchiana; experiment: Antifungal activity against Alternaria kikuchiana assessed as growth inhibition at 50 ug/mL measured after 2 days post dose; settings: 48 h, read-out: GI
[21] = system: Colletotrichum lagenaria; experiment: Antifungal activity against Colletotrichum lagenaria assessed as growth inhibition at 50 ug/mL measured after 2 days post dose; settings: 48 h, read-out: GI
[22] = system: Phomopsis asparagi; experiment: Antifungal activity against Phomopsis asparagi assessed as growth inhibition at 50 ug/mL measured after 2 days post dose; settings: for inhibition of growth at 50 µg/mL: 48 h, read-out: GI
[23] = system: Puccinia triticina; experiment: Antifungal activity against Puccinia triticina inoculated on 100 ug/mL compound pre-treated wheat plants with 3 to 5 leaves assessed as growth inhibition
[24] = system: Tobacco mosaic virus; experiment: as §2, with “500” for “50”, “irrigation based soil treatment” for “leaf spray”; parameters: scale not given: the % may be the effect or the level left; outline: as §3
[25] = system: Tobacco mosaic virus; experiment: In vivo antiviral activity against Tobacco mosaic virus (TMV) infected tobacco leaves exposed to 500 ug/mL for 20 min assessed as inhibition of viral growth measured 72 hr post compound treatment compound by half-leaf juice rubbing method
Outline: (§4)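 Half-leaf method on tobacco. A fresh leaf from a plant at the 5-6 leaf age was rub-inoculated with TMV (5.88×10-2 μg/mL) and cut along the main vein. One half was immersed in compound solution and the other in double-distilled water, each for 20 min. Halves were kept at 25 °C and 100% humidity for 72 h, then lesions were counted. Three replicates were run. Inhibition = (CK−A)/CK×100 from mean lesion numbers.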

[26] = system: Tobacco mosaic virus; experiment: Antiviral activity against Tobacco mosaic virus (TMV) infected tobacco leaves exposed to 500 ug/mL for 20 min assessed as inhibition of viral growth measured 72 hr post compound treatment compound by half-leaf juice rubbing method; outline: as §4
[27] = system: Tobacco mosaic virus; experiment: as §2, with “2000” for “50”, “irrigation based soil treatment” for “leaf spray”; parameters: scale not given: the % may be the effect or the level left; outline: as §3
[28] = system: Tobacco mosaic virus; experiment: as §2, with “irrigation based soil treatment” for “leaf spray”; parameters: scale not given: the % may be the effect or the level left; outline: as §3
[29] = system: Tobacco mosaic virus; experiment: as §2, with “100” for “50”, “irrigation based soil treatment” for “leaf spray”; parameters: scale not given: the % may be the effect or the level left; outline: as §3
[30] = system: Tobacco mosaic virus; experiment: as §2, with “1000” for “50”, “irrigation based soil treatment” for “leaf spray”; parameters: scale not given: the % may be the effect or the level left; outline: as §3
[31] = system: Tobacco mosaic virus; experiment: as §2, with “2000” for “50”; parameters: scale not given: the % may be the effect or the level left; outline: as §3
[32] = system: Tobacco mosaic virus; experiment: Antiviral activity against Tobacco mosaic virus (TMV) infected tobacco leaves exposed to 2000 ug/mL for 20 min assessed as inhibition of viral growth measured 72 hr post compound treatment compound by half-leaf juice rubbing method; outline: as §4
[33] = system: Tobacco mosaic virus; experiment: Antiviral activity against Tobacco mosaic virus (TMV) infected tobacco leaves exposed to 1000 ug/mL for 20 min assessed as inhibition of viral growth measured 72 hr post compound treatment compound by half-leaf juice rubbing method; outline: as §4
[34] = system: Tobacco mosaic virus; experiment: as §2, with “100” for “50”; parameters: scale not given: the % may be the effect or the level left; outline: as §3
[35] = system: Tobacco mosaic virus; experiment: as §2, with “1000” for “50”; parameters: scale not given: the % may be the effect or the level left; outline: as §3
[36] = system: Tobacco mosaic virus; experiment: In vivo antiviral activity against Tobacco mosaic virus (TMV) infected tobacco leaves exposed to 50 ug/mL for 20 min assessed as inhibition of viral growth measured 72 hr post compound treatment compound by half-leaf juice rubbing method; outline: as §4
[37] = system: Tobacco mosaic virus; experiment: In vivo antiviral activity against Tobacco mosaic virus (TMV) infected tobacco leaves exposed to 1000 ug/mL for 20 min assessed as inhibition of viral growth measured 72 hr post compound treatment compound by half-leaf juice rubbing method; outline: as §4
[38] = system: Tobacco mosaic virus; experiment: In vivo antiviral activity against Tobacco mosaic virus (TMV) infected tobacco leaves exposed to 100 ug/mL for 20 min assessed as inhibition of viral growth measured 72 hr post compound treatment compound by half-leaf juice rubbing method; outline: as §4
[39] = system: Tobacco mosaic virus; experiment: Antiviral activity against Tobacco mosaic virus (TMV) infected tobacco leaves exposed to 100 ug/mL for 20 min assessed as inhibition of viral growth measured 72 hr post compound treatment compound by half-leaf juice rubbing method; outline: as §4
[40] = system: Tobacco mosaic virus; experiment: Antiviral activity against Tobacco mosaic virus (TMV) infected tobacco leaves exposed to 50 ug/mL for 20 min assessed as inhibition of viral growth measured 72 hr post compound treatment compound by half-leaf juice rubbing method; outline: as §4

Row | Compound | inhibition of growth at 50 µg/mL [1] | inhibition of growth at 50 µg/mL [2] | inhibition of growth at 50 µg/mL [3] | inhibition of growth at 50 µg/mL [4] | growth inhibition (GI) [5] | inhibition of growth at 50 µg/mL [10] | inhibition of growth at 50 µg/mL [11] | inhibition of growth at 50 µg/mL [12] | inhibition of growth at 50 µg/mL [13] | inhibition of growth at 50 µg/mL [14] | inhibition of growth at 50 µg/mL [15] | inhibition of growth at 50 µg/mL [16] | inhibition of growth at 50 µg/mL [17] | Activity [18] | Activity [19] | inhibition of growth at 50 µg/mL [20] | inhibition of growth at 50 µg/mL [21] | inhibition of growth at 50 µg/mL [22] | growth inhibition (GI) [25] | growth inhibition (GI) [26] | other results
1 | COc1ccc(-c2nnc(-c3snnc3C)o2)cc1 | 47.2% | 37.9% | 23.5% | 31% | 0% | 17.6% | 0% | 29.4% | 29.4% | 37.9% | 17.6% | 0% | 0% | 78% | 80% | – | – | – | – | – | inhibition of growth at 50 µg/mL ([6]; 48 h, read-out: GI): 31%; inhibition of growth at 50 µg/mL ([7]; 48 h, read-out: GI): 33.3%; growth inhibition (GI) [8]: inactive; inhibition of growth at 50 µg/mL ([9]; 48 h, read-out: GI): 0%
2 | Cc1nnsc1C(=O)Nc1nc(-c2ccccc2)cs1 | 22.2% | 10% | 47.3% | 8.3% | 0% | 15.8% | 40% | 15.8% | 55.6% | 18.8% | 14.3% | 13.3% | 64.3% | 74% | 70% | 37.5% | 6.7% | 6.3% | – | – | –
3 | Cc1csc(NC(=O)c2snnc2C)n1 | – | 50% | – | – | inactive | 35.7% | – | – | – | 7.1% | 29.4% | 15% | 64.3% | 81% | 70% | 17.6% | 17.6% | – | – | – | growth inhibition (GI) [1]: inactive; growth inhibition (GI) [3]: inactive; growth inhibition (GI) [4]: inactive; growth inhibition (GI) [11]: inactive; growth inhibition (GI) [12]: inactive; growth inhibition (GI) [13]: inactive; growth inhibition (GI) [22]: inactive
4 | N#Cc1c(Cl)c(Cl)c(Cl)c(C#N)c1Cl [CHLOROTHALONIL] | – | – | – | – | – | – | – | – | – | – | – | – | – | – | – | – | – | – | – | – | growth inhibition (GI) [23]: 100%
5 | O=C1NCNC(=O)N1 | – | – | – | – | – | – | – | – | – | – | – | – | – | – | 5% | – | – | – | 42% | 49% | Activity [24]: 8%
6 | O=C(O)c1cccc2nnsc12 [1,2,3-benzothia-diazole-7-carboxylic acid] | – | – | – | – | – | – | – | – | – | – | – | – | – | 3% | 5% | – | – | – | 5% | 3% | Activity [27]: 2%; Activity [28]: 10%; Activity [29]: 0%; Activity [24]: 5%; Activity [30]: 8%; Activity [31]: 12%; growth inhibition (GI) [32]: 8%; growth inhibition (GI) [33]: 6%; Activity [34]: 0%; Activity [35]: 8%; growth inhibition (GI) [36]: 0%; growth inhibition (GI) [37]: 18%; growth inhibition (GI) [38]: 8%; growth inhibition (GI) [39]: 5%; growth inhibition (GI) [40]: 7%
7 | Cc1nnsc1C(=O)Nc1nc(-c2ccc([N+](=O)[O-])cc2)cs1 | 26.1% | 24.1% | 11.1% | – | inactive | 20% | 14.3% | 8% | – | 37.5% | 35.7% | 13.3% | 5.3% | – | 0% | 0% | 17.6% | – | – | – | growth inhibition (GI) [4]: inactive; growth inhibition (GI) [13]: inactive; growth inhibition (GI) [22]: inactive
8 | CCc1sc(NC(=O)c2snnc2C)nc1-c1ccc(Cl)cc1Cl | 44.4% | 35% | 61.5% | 40% | 0% | 33.3% | 20% | 20.1% | 33.3% | 25% | 14.3% | 13.3% | 64.3% | – | 0% | 37.5% | 26.7% | 12.5% | – | – | –
9 | Cc1ccc(NC(=O)c2snnc2C)cc1Cl [TIADINIL] | 3.6% | 32.1% | 34.4% | 23.9% | 40% | 0% | 5.3% | 51.6% | 12% | 25% | 13.6% | 12.5% | 0% | 63% | 40% | 0% | 22.8% | 60% | 0% | 0% | growth inhibition (GI) [6]: inactive; growth inhibition (GI) [7]: inactive; growth inhibition (GI) [8]: inactive; growth inhibition (GI) [9]: inactive
